Data set [1] in a line: Induction of CYP3A4 gene expression in cryopreserved human hepatocytes assessed as increase in CYP3A4 mRNA level at 10 uM incubated for 24 hrs by qRT-PCR analysis relative to rifampicin. Format: ADME, cell-based. Put shortly: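 Cryopreserved hepatocytes from one human donor were seeded at 1 × 10^6 cells/mL and cultured 24 h in serum-free Williams E. Compounds at 0.1, 1.0 and 10 µM (0.1% DMSO) were added in triplicate for 24 h, with vehicle wells as negative controls. Positive controls were omeprazole for CYP1A2, phenobarbital for CYP2B6 and rifampicin for CYP3A4. mRNA was measured by TaqMan qRT-PCR normalised to PPIA (2^-ΔΔCT) and expressed as % of the positive control.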
On the technique in general: Quantitative PCR measures a nucleic acid by following its amplification.

The nature of data set [2]: Cytotoxicity in human HepDE19 cells assessed as reduction in cell viability incubated for 5 days by CCK8 assay. Format: cell-based. Put shortly: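 HepDE19 cells were grown in DMEM-F12 with 10% FBS, penicillin/streptomycin and 0.5 mg/mL G418, then seeded at 5 × 10^3 cells/well. Compound exposure lasted 5 days. Viability was read with CCK-8 after 2 h at 37 °C, measuring OD450 and OD630. CC50 was the concentration killing 50% of cells; duplicate runs.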
On the technique in general: Formazan colour is commonly taken as a measure of viable cells.

In general, CC50 refers to the concentration that lowers cell viability or growth by half.

Regarding `CCOC(=O)C1=C(CN2CCOC[C@H]2C(=O)O)NC(c2nccs2)=N[C@H]1c1ccc(C)c(F)c1`, in data set [1], the Activity was 40%. Moreover, the CC50 at 120 h in data set [2] is 85 µM.

Regarding `COC(=O)C1=C(CN2CC(F)(F)C[C@H]2C(=O)O)NC(c2nccs2)=N[C@H]1c1ccc(F)cc1F`, the Activity in data set [1] was determined as 96%. Moreover, the CC50 at 120 h in data set [2] was more than 100 µM.

As to `COC(=O)C1=C(CN2CC(F)(F)C[C@H]2C(=O)O)NC(c2nccs2)=N[C@H]1c1ccc(F)cc1Cl`, the Activity in data set [1] is 109%. For the same molecule, the cytotoxic concentration (CC50) at 120 h in data set [2] stood at 65 µM.

Turning to `COC(=O)C1=C(CN2CCOC[C@H]2C(=O)O)N=C(c2nccs2)N[C@H]1c1ccc(F)cc1Cl`, the Activity in data set [1] is given as 111%. Besides, in data set [2], the CC50 at 120 h was more than 100 µM.

Take `COC(=O)C1=C(CN2CCOC[C@H]2C(=O)O)NC(c2nccs2)=N[C@H]1c1ccc(F)c(F)c1`: in data set [1], the Activity is 36%. In addition, the CC50 at 120 h in data set [2] is more than 100 µM.

Take `CCOC(=O)C1=C(CN2CCOC[C@H]2C(=O)O)NC(c2nccs2)=N[C@H]1c1ccc(F)cc1F`: the Activity in data set [1] is 135%. Further, the CC50 at 120 h in data set [2] is more than 100 µM.

As to `CCOC(=O)C1=C(CN2CCOC[C@H]2C(=O)O)NC(c2nccs2)=N[C@H]1c1ccc(F)cc1Cl`, the Activity in data set [1] came out at 173%. In data set [2], the half-maximal cytotoxic concentration (CC50) at 120 h was more than 100 µM.

Regarding `CCOC(=O)C1=C(CN2CC(F)(F)C[C@H]2C(=O)O)NC(c2nccs2)=N[C@H]1c1ccc(F)cc1Cl`, in data set [1], the Activity is reported as 123%. Moreover, the cytotoxic concentration (CC50) at 120 h in data set [2] was more than 100 µM.

Regarding `CCOC(=O)C1=C(CN2CCOC[C@H]2C(=O)O)NC(c2nccs2)=N[C@H]1c1cccc(F)c1`, the Activity in data set [1] was 94%. In data set [2], the 50% cytotoxic concentration (CC50) at 120 h came out at 69 µM.

As to `CCOC(=O)C1=C(CN2CCOC[C@H]2C(=O)O)NC(c2nccs2)=N[C@H]1c1ccc(F)cc1`, the Activity in data set [1] is listed as 85%. In data set [2], the cytotoxic concentration (CC50) at 120 h was 62 µM.

For the origin of these results see ChEMBL document CHEMBL4414644, “A New Approach of Mitigating CYP3A4 Induction Led to the Discovery of Potent Hepatitis B Virus (HBV) Capsid Inhibitor with Optimal ADMET Profiles” (J Med Chem, 2019).
